Peptide text beside a SMILES is read from it.
Assays:
[1] = Stability in Sprague-Dawley rat plasma assessed as half life measured up to 24 hrs by UPLC-MS analysis; type: ADME, cell-free
In short: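 Peptide (6 μL of 1 mM aqueous solution) incubated with 27 μL male Sprague-Dawley rat plasma at 37 °C. Time points 0, 1, 2, 4, 7, 24 h, or 0–120 min for labile peptides. Reaction quenched with acetonitrile-ethanol containing N,N-dimethylbenzamide internal standard, filtered, then UPLC-MS. t1/2 from one-phase exponential decay; at least three experiments.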

Apelin receptor [2] = target: T1, Apelin receptor (Homo sapiens, UniProt P35414); assay: Agonist activity at human APJ receptor expressed in HEK293T cells co-expressing Galphai1 RlucII assessed as dissociation of Galphai1 from Gbetta/gamma subunit measured using coelenterazine luciferase substrate incubated for 5 mins by BRET assay; type: functional, cell-based, HEK293
T1 sequence (P35414 whole entry): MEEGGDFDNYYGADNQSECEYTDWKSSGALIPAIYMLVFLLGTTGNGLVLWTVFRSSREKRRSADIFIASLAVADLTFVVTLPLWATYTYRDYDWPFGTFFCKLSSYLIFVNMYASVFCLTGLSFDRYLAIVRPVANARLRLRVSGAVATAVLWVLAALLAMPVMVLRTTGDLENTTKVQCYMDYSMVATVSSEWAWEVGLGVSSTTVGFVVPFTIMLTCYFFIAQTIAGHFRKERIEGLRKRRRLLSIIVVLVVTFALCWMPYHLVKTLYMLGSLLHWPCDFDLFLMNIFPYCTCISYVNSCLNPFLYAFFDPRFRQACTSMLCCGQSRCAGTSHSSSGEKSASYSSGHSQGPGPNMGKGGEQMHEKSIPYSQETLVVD

[3] = target: Angiotensin-converting enzyme 2 (Rattus norvegicus, UniProt Q5EGZ1); assay: Stability of the compound assessed as recombinant rat ACE2-mediated degradation measured up to 24 hrs by UPLC-MS analysis; type: ADME
In short: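 Recombinant rat ACE2 at 20 nM final in 100 mM Tris-HCl, 100 mM NaCl, 10 μM ZnCl2, pH 7.4. Peptide at 50 μM final with N,N-dimethylbenzamide internal standard, incubated 1, 2 and 24 h at 37 °C with shaking. Reaction stopped with EDTA; blank used pre-inactivated enzyme. Remaining peptide measured by UPLC-MS in SIM mode, oxidized forms summed; n = 3.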

Apelin receptor [4] = target: T1, Apelin receptor; assay: Displacement of [125I] [NIe75,Tyr77]Pyr-apelin-13 from YFP-tagged human APJ receptor expressed in HEK293 cells incubated for 1 hr by gamma counting analysis; type: cell-based
Apelin receptor [5] = target: T1, Apelin receptor; assay: Agonist activity at human APJ receptor expressed in HEK293 cells co-expressing Rlucll-beta-arrestin2 assessed as induction of beta-arrestin2 recruitment to receptor incubated for 30 mins by BRET assay; type: functional, cell-based
Apelin receptor [6] = target: T1, Apelin receptor; assay: Agonist activity at human APJ receptor expressed in HEK293T cells co-expressing PDZ-Rho-Gef-RLucll and rGFP-CAAX assessed as induction of recruitment of Galpha12 to cell membrane using coelenterazine luciferase substrate incubated for 5 mins by BRET assay; type: functional, cell-based, HEK293
[7] = AUCtot in Sprague-Dawley rat plasma at 3 mg/kg, iv bolus injection measured up to 240 mins by LC-MS/MS analysis; type: ADME, organism-based; set-up: route intravenous, dose 3 mg/kg, time <=240; details: in vivo, 4 h
In short: (§1)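 Male Sprague-Dawley rats (250−300 g, 8−10 weeks), jugular vein catheter placed 24 h before dosing, n = 3. Single i.v. bolus in 0.9% saline at 3 mg/kg. Blood drawn at 5, 10, 30, 60, 120, 240 min into K2-EDTA tubes. Plasma cleaned by acetonitrile precipitation and HLB, then quantified by LC-MS/MS.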

[8] = Clearance in Sprague-Dawley rat plasma at 3 mg/kg, iv bolus injection measured up to 240 mins by LC-MS/MS analysis; type: ADME, organism-based; in short: as §1
[9] = Half life in Sprague-Dawley rat plasma at 3 mg/kg, iv bolus injection measured up to 240 mins by LC-MS/MS analysis; type: ADME, organism-based; in short: as §1
Rattus norvegicus = assay: Hypotensive effect in Sprague-Dawley rat assessed as drop in mean arterial blood pressure at 19.6 nmol/kg, iv bolus injection measured after 1 min; type: functional
In short: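 Male Sprague-Dawley rats (250−300 g) under ketamine/xylazine (87/13 mg/kg i.m.) on a thermostatic pad. Mean arterial pressure recorded through a right carotid catheter. Saline vehicle bolus given, then 5 min later the peptide i.v. at 19.6 nmol/kg (n = 5) or 65 nmol/kg.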

Chain of Angiotensin-converting enzyme 2 (Q5EGZ1 whole entry): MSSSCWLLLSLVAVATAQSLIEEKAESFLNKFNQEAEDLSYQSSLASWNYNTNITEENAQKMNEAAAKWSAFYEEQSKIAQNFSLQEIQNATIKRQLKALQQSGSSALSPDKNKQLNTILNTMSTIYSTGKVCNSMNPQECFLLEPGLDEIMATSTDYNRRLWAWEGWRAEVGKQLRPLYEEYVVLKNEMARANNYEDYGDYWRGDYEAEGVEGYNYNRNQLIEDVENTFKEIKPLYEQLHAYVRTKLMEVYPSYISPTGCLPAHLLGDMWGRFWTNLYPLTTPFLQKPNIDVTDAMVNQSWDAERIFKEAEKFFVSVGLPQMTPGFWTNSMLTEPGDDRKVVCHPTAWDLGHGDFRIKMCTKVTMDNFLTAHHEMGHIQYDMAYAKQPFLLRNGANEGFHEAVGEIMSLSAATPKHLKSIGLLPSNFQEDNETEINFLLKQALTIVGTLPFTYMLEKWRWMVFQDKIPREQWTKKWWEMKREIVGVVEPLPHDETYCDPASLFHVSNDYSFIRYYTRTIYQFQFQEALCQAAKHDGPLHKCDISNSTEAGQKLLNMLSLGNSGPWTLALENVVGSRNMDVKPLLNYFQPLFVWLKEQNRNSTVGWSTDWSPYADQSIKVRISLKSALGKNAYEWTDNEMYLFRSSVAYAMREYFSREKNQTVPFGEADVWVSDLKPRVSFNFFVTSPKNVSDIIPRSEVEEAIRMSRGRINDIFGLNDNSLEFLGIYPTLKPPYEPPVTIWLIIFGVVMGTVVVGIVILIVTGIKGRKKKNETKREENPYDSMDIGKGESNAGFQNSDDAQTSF

half-life [1]	EC50 (Apelin receptor [2]; hek293)	Stabilty [3]	Ki (Apelin receptor [4]; hek293)	EC50 (Apelin receptor [5]; hek293)	EC50 (Apelin receptor [6]; hek293)	EC50 (Apelin receptor [2])	Ki (Apelin receptor [4])	EC50 (Apelin receptor [5])	EC50 (Apelin receptor [6])	AUC [7]	clearance [8]	half-life [9]	Structure (SMILES)	Activity (Rattus norvegicus)
0.2 h	3.8 nM	Unstable	0.18 nM	38 nM	17 nM								CCCC[C@H](NC(=O)[C@@H]1CCCN1C(=O)CNC(=O)[C@H](CCCCN)NC(=O)[C@H](Cc1cnc[nH]1)NC(=O)[C@H](CO)NC(=O)[C@H](CC(C)C)NC(=O)[C@H](CCCNC(=N)N)NC(=O)[C@@H]1CCCN1C(=O)[C@H](CCCNC(=N)N)NC(=O)[C@@H]1CCC(=O)N1)C(=O)N[C@@H](Cc1c[nH]c2ccccc12)C(=O)N[C@@H](Cc1ccccc1)C(=O)O	
0.5 h						1.5 nM	0.04 nM	19 nM	10 nM				CCCC[C@H](NC(=O)[C@@H]1CCCN1C(=O)CNC(=O)[C@H](CCCCN)NC(=O)[C@H](Cc1cnc[nH]1)NC(=O)[C@H](CO)NC(=O)[C@H](CC(C)C)NC(=O)[C@H](CCCNC(=N)N)NC(=O)[C@@H]1CCCN1C(=O)[C@H](CCCNC(=N)N)NC(=O)[C@@H]1CCC(=O)N1)C(=O)N1CCC[C@H]1C(=O)NC(Cc1ccccc1)(Cc1ccccc1)C(=O)O	
6.3 h						4.1 nM	0.16 nM	34 nM	10 nM				CCCC[C@H](NC(=O)[C@@H]1CCCN1C(=O)CNC(=O)[C@H](CCCCN)NC(=O)[C@H](Cc1cnc[nH]1)NC(=O)[C@H](CO)NC(=O)[C@H](CC(C)C)NC(=O)[C@H](CCCNC(=N)N)NC(=O)[C@@H]1CCCN1C(=O)[C@H](CCCNC(=N)N)NC(=O)[C@@H]1CCC(=O)N1)C(=O)N[C@H](Cc1cccc2ccccc12)C(=O)N1Cc2ccccc2C(C)(C)C1C(=O)O (stereo partly specified)	
7.8 h						6 nM	1.01 nM	96 nM	25 nM				CCCC[C@H](NC(=O)[C@@H]1CCCN1C(=O)CNC(=O)[C@H](CCCCN)NC(=O)[C@H](Cc1cnc[nH]1)NC(=O)[C@H](CO)NC(=O)[C@H](CC(C)C)NC(=O)[C@H](CCCNC(=N)N)NC(=O)[C@@H]1CCCN1C(=O)[C@H](CCCNC(=N)N)NC(=O)[C@@H]1CCC(=O)N1)C(=O)N[C@H](Cc1cccc2ccccc12)C(=O)N1Cc2[nH]c3ccccc3c2C[C@@H]1C(=O)O	

Continued, molecule first:

Structure (SMILES)	half-life [1]	EC50 (Apelin receptor [2]; hek293)	Stabilty [3]	Ki (Apelin receptor [4]; hek293)	EC50 (Apelin receptor [5]; hek293)	EC50 (Apelin receptor [6]; hek293)	EC50 (Apelin receptor [2])	Ki (Apelin receptor [4])	EC50 (Apelin receptor [5])	EC50 (Apelin receptor [6])	AUC [7]	clearance [8]	half-life [9]	Activity (Rattus norvegicus)
CCCC[C@H](NC(=O)[C@@H]1CCCN1C(=O)CNC(=O)[C@H](CCCCN)NC(=O)[C@H](Cc1cnc[nH]1)NC(=O)[C@H](CO)NC(=O)[C@H](CC(C)C)NC(=O)[C@H](CCCNC(=N)N)NC(=O)[C@@H]1CCCN1C(=O)[C@H](CCCNC(=N)N)NC(=O)[C@@H]1CCC(=O)N1)C(=O)N[C@H](Cc1cccc2ccccc12)C(=O)N1Cc2ccccc2C(C)C1C(=O)O (stereo partly specified)	5.3 h						4.3 nM	0.4 nM	44 nM	111 nM				
CCCC[C@H](NC(=O)[C@@H]1CCCN1C(=O)CNC(=O)[C@H](CCCCN)NC(=O)[C@H](Cc1cnc[nH]1)NC(=O)[C@H](CO)NC(=O)[C@H](CC(C)C)NC(=O)[C@H](CCCNC(=N)N)NC(=O)[C@@H]1CCCN1C(=O)[C@H](CCCNC(=N)N)NC(=O)[C@@H]1CCC(=O)N1)C(=O)N1CCC[C@H]1C(=O)N1Cc2ccccc2C[C@@H]1C(=O)O	0.8 h						1 nM	0.07 nM	10 nM	23 nM				
CCCC[C@H](NC(=O)[C@@H]1CCCN1C(=O)CNC(=O)[C@H](CCCCN)NC(=O)[C@H](Cc1cnc[nH]1)NC(=O)[C@H](CO)NC(=O)[C@H](CC(C)C)NC(=O)[C@H](CCCNC(=N)N)NC(=O)[C@@H]1CCCN1C(=O)[C@H](CCCNC(=N)N)NC(=O)[C@@H]1CCC(=O)N1)C(=O)N[C@@H](Cc1cccc2ccccc12)C(=O)NC(Cc1ccccc1)(Cc1ccccc1)C(=O)O (HELM PEPTIDE1{[Glp].R.P.R.L.S.H.K.G.P.[Nle].[O=C([C@H](Cc1cccc2ccccc12)N[*:1])[*:2]].[O=C(O)C(Cc1ccccc1)(Cc1ccccc1)N[*:1]]}$$$$V2.0) [listing 1 of 2 here]	7.3 h		Stable				3.8 nM	0.08 nM	36 nM	2.8 nM	0.12 mg·min/mL	27 mL/min/kg	0.433 h	
CCCC[C@H](NC(=O)[C@@H]1CCCN1C(=O)CNC(=O)[C@H](CCCCN)NC(=O)[C@H](Cc1cnc[nH]1)NC(=O)[C@H](CO)NC(=O)[C@H](CC(C)C)NC(=O)[C@H](CCCNC(=N)N)NC(=O)[C@@H]1CCCN1C(=O)[C@H](CCCNC(=N)N)NC(=O)[C@@H]1CCC(=O)N1)C(=O)N[C@H]1Cc2c([nH]c3ccccc23)CN([C@@H](Cc2ccccc2)C(=O)O)C1=O [listing 1 of 2 here]	5.8 h	2.5 nM	Stable	0.08 nM	25 nM	11 nM					0.13 mg·min/mL	23 mL/min/kg	0.333 h	
CCCC[C@H](NC(=O)[C@@H]1CCCN1C(=O)CNC(=O)[C@H](CCCCN)NC(=O)[C@H](Cc1cnc[nH]1)NC(=O)[C@H](CO)NC(=O)[C@H](CC(C)C)NC(=O)[C@H](CCCNC(=N)N)NC(=O)[C@@H]1CCCN1C(=O)[C@H](CCCNC(=N)N)NC(=O)[C@@H]1CCC(=O)N1)C(=O)N1CCC[C@H]1C(=O)N1Cc2ccccc2C[C@H]1C(=O)O	1.3 h						2.5 nM	1.1 nM	67 nM	88 nM				
CCCC[C@H](NC(=O)[C@@H]1CCCN1C(=O)CNC(=O)[C@H](CCCCN)NC(=O)[C@H](Cc1cnc[nH]1)NC(=O)[C@H](CO)NC(=O)[C@H](CC(C)C)NC(=O)[C@H](CCCNC(=N)N)NC(=O)[C@@H]1CCCN1C(=O)[C@H](CCCNC(=N)N)NC(=O)[C@@H]1CCC(=O)N1)C(=O)N[C@H]1Cc2c([nH]c3ccccc23)CN([C@@H](Cc2ccccc2)C(=O)O)C1=O [listing 2 of 2 here]														30 mmHg
CCCC[C@H](NC(=O)[C@@H]1CCCN1C(=O)CNC(=O)[C@H](CCCCN)NC(=O)[C@H](Cc1cnc[nH]1)NC(=O)[C@H](CO)NC(=O)[C@H](CC(C)C)NC(=O)[C@H](CCCNC(=N)N)NC(=O)[C@@H]1CCCN1C(=O)[C@H](CCCNC(=N)N)NC(=O)[C@@H]1CCC(=O)N1)C(=O)N[C@@H](Cc1cccc2ccccc12)C(=O)NC(Cc1ccccc1)(Cc1ccccc1)C(=O)O (HELM PEPTIDE1{[Glp].R.P.R.L.S.H.K.G.P.[Nle].[O=C([C@H](Cc1cccc2ccccc12)N[*:1])[*:2]].[O=C(O)C(Cc1ccccc1)(Cc1ccccc1)N[*:1]]}$$$$V2.0) [listing 2 of 2 here]														30 mmHg
CCCC[C@H](NC(=O)[C@@H]1CCCN1C(=O)CNC(=O)[C@H](CCCCN)NC(=O)[C@H](Cc1cnc[nH]1)NC(=O)[C@H](CO)NC(=O)[C@H](CC(C)C)NC(=O)[C@H](CCCNC(=N)N)NC(=O)[C@@H]1CCCN1C(=O)[C@H](CCCNC(=N)N)NC(=O)[C@@H]1CCC(=O)N1)C(=O)N[C@H](Cc1cccc2ccccc12)C(=O)N[C@H](Cc1cc(C2CCCC2)c(O)c(C2CCCC2)c1)C(=O)O	> 24 h						10 nM	1.1 nM	95 nM	178 nM				
CCCC[C@H](NC(=O)[C@@H]1CCCN1C(=O)CNC(=O)[C@H](CCCCN)NC(=O)[C@H](Cc1cnc[nH]1)NC(=O)[C@H](CO)NC(=O)[C@H](CC(C)C)NC(=O)[C@H](CCCNC(=N)N)NC(=O)[C@@H]1CCCN1C(=O)[C@H](CCCNC(=N)N)NC(=O)[C@@H]1CCC(=O)N1)C(=O)N[C@@H](Cc1cccc2ccccc12)C(=O)N1Cc2ccccc2C[C@@H]1C(=O)O	3.4 h						1.6 nM	0.09 nM	32 nM	15 nM				

From ChEMBL document CHEMBL4808162, “Constraining the Side Chain of C-Terminal Amino Acids in Apelin-13 Greatly Increases Affinity, Modulates Signaling, and Improves the Pharmacokinetic Profile” (J Med Chem, 2021)
